Laboratory results reported in ChEMBL document CHEMBL4825737, “Design, synthesis, and biological evaluation of novel 6-(pyridin-3-yl) quinazolin-4(3H)-one derivatives as potential anticancer agents via PI3K inhibition” (Bioorg Med Chem, 2021).
The source made the active and inactive calls. The rule behind the calls is not given here.

Key:
HCC827 [1] = assay: Antiproliferative activity against human HCC827 cells assessed as reduction in cell viability measured after 72 hrs by flow cytometry analysis; assay type: functional, cell-based; conditions: HCC827, 72 h
Summary of the method: (§1)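 Cells in RPMI 1640 with 10% FBS and penicillin/streptomycin/amphotericin B, seeded at 2.5–3 × 10⁴ per well. Grown adherent in fresh medium for 24 h, then exposed to a range of compound concentrations for 72 h. Living cell numbers counted by flow cytometry; IC50 calculated. Mean ± SD from three experiments.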

[2] = Antiproliferative activity against human LM3 cells assessed as reduction in cell viability measured after 72 hrs by flow cytometry analysis; assay type: functional, cell-based; conditions: GILM3, 72 h; summary of the method: as §1
SH-SY5Y = assay: Antiproliferative activity against human SH-SY5Y assessed as reduction in cell viability measured after 72 hrs by flow cytometry analysis; assay type: functional, cell-based; summary of the method: as §1
HEL = assay: Antiproliferative activity against human HEL cells assessed as reduction in cell viability measured after 72 hrs by flow cytometry analysis; assay type: functional, cell-based; summary of the method: as §1
L02 = assay: Antiproliferative activity against human HL7702 cells assessed as reduction in cell viability measured after 72 hrs by flow cytometry analysis; assay type: functional, cell-based; conditions: L02, 72 h; summary of the method: as §1
[3] = Inhibition of PI3K in human HCC827 cells assessed as decrease in phosphorylation incubated for 24 hrs by cell PI3 kinase activity photometric assay; assay type: cell-based; conditions: HCC827, 24 h
Summary of the method: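 Human NSCLC HCC827 cells grown in RPMI 1640 with 10% FBS and antibiotics-antimycotics, exposed to a range of concentrations for 24 h. Cells washed with Reagent A, lysed with Reagent B, protein measured by Bradford, then 100 μg lysate protein per group used in a cell PI3K assay kit for kinase activity. IC50 given as mean ± SD of three separate experiments.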

HCC827 [4] = assay: Induction of apoptosis in human HCC827 cells assessed as early apoptotic cells at 1 uM incubated for 48 hrs by annexin V-FITC and propidium iodide staining based flow cytometry analysis (reference value: 2.69%); assay type: functional
HCC827 [5] = assay: Induction of apoptosis in human HCC827 cells assessed as viable cells at 1 uM incubated for 48 hrs by annexin V-FITC and propidium iodide staining based flow cytometry analysis (reference value: 94.16%); assay type: functional; conditions: read-out: Activity
HCC827 [6] = assay: Inhibition of PI3K signalling in human HCC827 cells assessed as decrease in phosphorylation of Akt at Ser473 at 1 to 4 uM incubated for 24 hrs by Western blot analysis; assay type: cell-based; conditions: dose 1-4 µM
Summary of the method: (§2)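 HCC827 cells treated with different compound concentrations for 24 h. Phospho-protein levels measured by Western blot. Mean ± SD from three parallel experiments, compared with DMSO control.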

HCC827 [7] = assay: Inhibition of PI3K signalling in human HCC827 cells assessed as decrease in phosphorylation of GSKbeta at Ser9 at 1 to 4 uM incubated for 24 hrs by Western blot analysis; assay type: cell-based; conditions: dose 1-4 µM; summary of the method: as §2
HCC827 [8] = assay: Inhibition of PI3K signalling in human HCC827 cells assessed as decrease in phosphorylation of mTOR at Ser2448 at 1 to 4 uM incubated for 24 hrs by Western blot analysis; assay type: cell-based; conditions: dose 1-4 µM; summary of the method: as §2
HCC827 [9] = assay: Induction of cell cycle arrest in human HCC827 cells assessed as accumulation at G2 phase incubated for 24 hrs by […]PI assay; assay type: functional, cell-based; conditions: dose 1-4 µM
Summary of the method: (§3)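 HCC827 cells held 12 h in medium without FBS, then treated for 24 h. Fixed overnight in 70% ethanol and stained with propidium iodide plus RNase for 30 min in the dark at room temperature. Cell cycle distribution read by flow cytometry.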

HCC827 [10] = assay: Induction of cell cycle arrest in human HCC827 cells assessed as decrease in G1 phase incubated for 24 hrs by […]PI assay; assay type: functional, cell-based; conditions: dose 1-4 µM; summary of the method: as §3
HCC827 [11] = assay: Induction of apoptosis in human HCC827 cells assessed as reduction in CHK1 expression at 1 to 4 uM incubated for 24 hrs by Western blot analysis; assay type: functional, cell-based; conditions: dose 1-4 µM
Summary of the method: (§4)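 HCC827 cells treated with a range of compound concentrations for 24 h. Western blot for G2/M-associated proteins with GAPDH as loading control. Bands quantified by densitometry; mean ± SD, n = 3, compared with control.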

HCC827 [12] = assay: Induction of apoptosis in human HCC827 cells assessed as reduction in p-CHK1 expression at 1 to 4 uM incubated for 24 hrs by Western blot analysis; assay type: functional, cell-based; conditions: dose 1-4 µM; summary of the method: as §4
HCC827 [13] = assay: Induction of apoptosis in human HCC827 cells assessed as reduction in c-Myc expression at 1 to 4 uM incubated for 24 hrs by Western blot analysis; assay type: functional, cell-based; conditions: dose 1-4 µM; summary of the method: as §4
HCC827 [14] = assay: Induction of apoptosis in human HCC827 cells assessed as reduction in Cyclin-B1 expression at 1 to 4 uM incubated for 24 hrs by Western blot analysis; assay type: functional, cell-based; conditions: dose 1-4 µM; summary of the method: as §4
HCC827 [15] = assay: Induction of apoptosis in human HCC827 cells assessed as upregulation of cleaved-PRAP by Western blot analysis; assay type: functional, cell-based
Summary of the method: (§5)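 HCC827 cells treated with a range of compound concentrations. Western blot for mitochondrial apoptosis proteins with GAPDH as loading control. Bands quantified by densitometry; mean ± SD, n = 3, compared with vehicle control.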

HCC827 [16] = assay: Induction of apoptosis in human HCC827 cells assessed as upregulation of cleaved-caspase 9 by Western blot analysis; assay type: functional, cell-based; summary of the method: as §5
HCC827 [17] = assay: Induction of apoptosis in human HCC827 cells assessed as upregulation of Bax by Western blot analysis; assay type: functional, cell-based; summary of the method: as §5
HCC827 [18] = assay: Induction of apoptosis in human HCC827 cells assessed as downregulation of Bcl-2 by Western blot analysis; assay type: functional, cell-based; summary of the method: as §5
HCC827 [19] = assay: Induction of apoptosis in human HCC827 cells assessed as late apoptotic cells at 1 uM incubated for 48 hrs by annexin V-FITC and propidium iodide staining based flow cytometry analysis (reference value: 0.56%); assay type: functional
HCC827 [20] = assay: Induction of apoptosis in human HCC827 cells assessed as necrotic cells at 1 uM incubated for 48 hrs by annexin V-FITC and propidium iodide staining based flow cytometry analysis (reference value: 2.57%); assay type: functional
HCC827 [21] = assay: Induction of apoptosis in human HCC827 cells assessed as viable cells at 2 uM incubated for 48 hrs by annexin V-FITC and propidium iodide staining based flow cytometry analysis (reference value: 94.16%); assay type: functional; conditions: read-out: Activity
HCC827 [22] = assay: Induction of apoptosis in human HCC827 cells assessed as early apoptotic cells at 2 uM incubated for 48 hrs by annexin V-FITC and propidium iodide staining based flow cytometry analysis (reference value: 2.69%); assay type: functional
HCC827 [23] = assay: Induction of apoptosis in human HCC827 cells assessed as late apoptotic cells at 2 uM incubated for 48 hrs by annexin V-FITC and propidium iodide staining based flow cytometry analysis (reference value: 0.56%); assay type: functional
HCC827 [24] = assay: Induction of apoptosis in human HCC827 cells assessed as necrotic cells at 2 uM incubated for 48 hrs by annexin V-FITC and propidium iodide staining based flow cytometry analysis (reference value: 2.57%); assay type: functional
HCC827 [25] = assay: Induction of apoptosis in human HCC827 cells assessed as viable cells at 4 uM incubated for 48 hrs by annexin V-FITC and propidium iodide staining based flow cytometry analysis (reference value: 94.16%); assay type: functional; conditions: read-out: Activity
HCC827 [26] = assay: Induction of apoptosis in human HCC827 cells assessed as early apoptotic cells at 4 uM incubated for 48 hrs by annexin V-FITC and propidium iodide staining based flow cytometry analysis (reference value: 2.69%); assay type: functional
HCC827 [27] = assay: Induction of apoptosis in human HCC827 cells assessed as late apoptotic cells at 4 uM incubated for 48 hrs by annexin V-FITC and propidium iodide staining based flow cytometry analysis (reference value: 0.56%); assay type: functional
HCC827 [28] = assay: Induction of apoptosis in human HCC827 cells assessed as necrotic cells at 4 uM incubated for 48 hrs by annexin V-FITC and propidium iodide staining based flow cytometry analysis (reference value: 2.57%); assay type: functional

CCC(=O)Nc1ccc(-c2ccc3ncn(Cc4ccc5c(c4)OCO5)c(=O)c3c2)cn1
IC50 (HCC827 [1]): > 40 µM
IC50 [2]: > 40 µM
IC50 (SH-SY5Y): > 40 µM
IC50 (HEL): > 40 µM

CCC(=O)Nc1ccc(-c2ccc3ncn(Cc4ccc(C)cc4)c(=O)c3c2)cn1
IC50 (HCC827 [1]): > 40 µM
IC50 [2]: > 40 µM
IC50 (SH-SY5Y): > 40 µM
IC50 (HEL): > 40 µM

CCCCn1cnc2ccc(-c3ccc(NC(=O)CC)nc3)cc2c1=O
IC50 (L02): 10.9 µM
IC50 (HCC827 [1]): 1.2 µM
IC50 [2]: 2.49 µM
IC50 (SH-SY5Y): 3.72 µM
IC50 (HEL): 2.83 µM

CCCCC(=O)Nc1ccc(-c2ccc3ncn(Cc4ccc(C)cc4)c(=O)c3c2)cn1
IC50 (HCC827 [1]): 32.2 µM
IC50 [2]: > 40 µM
IC50 (SH-SY5Y): 35.4 µM
IC50 (HEL): 18.8 µM

CC(C)(C)C(=O)Nc1ccc(-c2ccc3ncn(Cc4ccccc4)c(=O)c3c2)cn1
IC50 (HCC827 [1]): > 40 µM
IC50 [2]: > 40 µM
IC50 (SH-SY5Y): > 40 µM
IC50 (HEL): > 40 µM

O=C(c1ccccc1)N(C(=O)c1ccccc1)c1ccc(-c2ccc3ncn(Cc4ccccc4)c(=O)c3c2)cn1
IC50 (L02): 8.66 µM
IC50 (HCC827 [1]): 1.12 µM
IC50 [2]: 2.65 µM
IC50 (SH-SY5Y): 2.13 µM
IC50 (HEL): 2.01 µM
IC50 [3]: 0.072 µM
Activity (HCC827 [4]): 11.77%
viability at 1 µM (HCC827 [5]): 68.2%
inhibition (HCC827 [6]): Active
inhibition (HCC827 [7]): Active
inhibition (HCC827 [8]): Active
Activity (HCC827 [9]): Dose-Dependent Effect
Activity (HCC827 [10]): Dose-Dependent Effect
Activity (HCC827 [11]): Active
Activity (HCC827 [12]): Active
Activity (HCC827 [13]): Active
Activity (HCC827 [14]): Active
Activity (HCC827 [15]): Dose-Dependent Effect
Activity (HCC827 [16]): Dose-Dependent Effect
Activity (HCC827 [17]): Dose-Dependent Effect
Activity (HCC827 [18]): Active
Activity (HCC827 [19]): 13.57%
Activity (HCC827 [20]): 6.47%
viability at 2 µM (HCC827 [21]): 58.5%
Activity (HCC827 [22]): 19.16%
Activity (HCC827 [23]): 15.63%
Activity (HCC827 [24]): 6.66%
viability at 4 µM (HCC827 [25]): 54.8%
Activity (HCC827 [26]): 27.87%
Activity (HCC827 [27]): 11.28%
Activity (HCC827 [28]): 6.05%

CCC(=O)Nc1ccc(-c2ccc3ncn(CCN4CCOCC4)c(=O)c3c2)cn1
IC50 (HCC827 [1]): > 40 µM
IC50 [2]: > 40 µM
IC50 (SH-SY5Y): > 40 µM
IC50 (HEL): > 40 µM

COC[C@H]1OC(=O)c2coc3c2[C@@]1(C)C1=C(C3=O)[C@@H]2CCC(=O)[C@@]2(C)C[C@H]1OC(C)=O [WORTMANNIN]
IC50 [3]: 0.018 µM

CCC(=O)Nc1ccc(-c2ccc3ncn(Cc4ccccc4)c(=O)c3c2)cn1
IC50 (HCC827 [1]): > 40 µM
IC50 [2]: > 40 µM
IC50 (SH-SY5Y): > 40 µM
IC50 (HEL): > 40 µM

Cn1c(=O)n(-c2ccc(C(C)(C)C#N)cc2)c2c3cc(-c4cnc5ccccc5c4)ccc3ncc21 [DACTOLISIB]
IC50 (HCC827 [1]): 0.53 µM
IC50 [2]: 1.31 µM
IC50 (SH-SY5Y): 0.79 µM
IC50 (HEL): 0.29 µM

Cc1ccc(Cn2cnc3ccc(-c4ccc(N(C(=O)c5ccccc5)C(=O)c5ccccc5)nc4)cc3c2=O)cc1
IC50 (HCC827 [1]): 29.2 µM
IC50 [2]: > 40 µM
IC50 (SH-SY5Y): > 40 µM
IC50 (HEL): > 40 µM

COCC(=O)Nc1ccc(-c2ccc3ncn(Cc4ccccc4)c(=O)c3c2)cn1
IC50 (HCC827 [1]): > 40 µM
IC50 [2]: > 40 µM
IC50 (SH-SY5Y): > 40 µM
IC50 (HEL): > 40 µM

CCC(=O)Nc1ccc(-c2ccc3ncn(CC(=O)N4CCOCC4)c(=O)c3c2)cn1
IC50 (HCC827 [1]): > 40 µM
IC50 [2]: > 40 µM
IC50 (SH-SY5Y): > 40 µM
IC50 (HEL): > 40 µM

CCCCC(=O)Nc1ccc(-c2ccc3ncn(Cc4ccccc4)c(=O)c3c2)cn1
IC50 (HCC827 [1]): > 40 µM
IC50 [2]: > 40 µM
IC50 (SH-SY5Y): > 40 µM
IC50 (HEL): > 40 µM

CC(C)(C)C(=O)Nc1ccc(-c2ccc3ncn(Cc4ccc5c(c4)OCO5)c(=O)c3c2)cn1
IC50 (HCC827 [1]): > 40 µM
IC50 [2]: > 40 µM
IC50 (SH-SY5Y): > 40 µM
IC50 (HEL): > 40 µM

CCCCC(=O)Nc1ccc(-c2ccc3ncn(Cc4ccc5c(c4)OCO5)c(=O)c3c2)cn1
IC50 (HCC827 [1]): > 40 µM
IC50 [2]: > 40 µM
IC50 (SH-SY5Y): > 40 µM
IC50 (HEL): > 40 µM

CCCCC(=O)Nc1ccc(-c2ccc3ncn(CCN4CCOCC4)c(=O)c3c2)cn1
IC50 (HCC827 [1]): 29 µM
IC50 [2]: > 40 µM
IC50 (SH-SY5Y): > 40 µM
IC50 (HEL): > 40 µM
